Screening data (PubChem)
Jurkat tox 60K: cytotoxicity toward Jurkat T cells, primary screen, cytotoxicity control, cell-based, Jurkat E6.1, 60K MLSMR library | Jurkat E6.1 viability, ATP luminescence, 48 h | inhibition, % at 4 µM | 1.2% of 56,000 active | AID 463, 2006;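 active = inhibition above the mean inhibition of all tested compounds plus 3 SD, cut at about 28% in these data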
Ecoli tolC: growth inhibitors of E. coli tolC mutant, primary screen, strain BW25113 ΔtolC::kan, 384-well; OD615; growth inhibition, % at 10 µM (by protocol); 2.2% of 65,000 active; AID 573, 2007;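 active = growth inhibition at or above a cutoff equal to the mean over every tested compound plus 3 SD, cut at about 60% in these data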;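 note: growth measured after 20 h incubation at 37 °C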
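System: E. coli ΔtolC::kan strain BW25113; Buffer or medium: LB broth supplemented with 50 µg/mL kanamycin; Compound: 10 µM final, single dose; Incubation: bacterial growth with compound for 20 h at 37 °C; Signal: A615 absorbance measurement; Evaluation: growth inhibition in percent.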
Lung fibro prol: antiproliferative effect on LL 47 fibroblasts – human, LL 47 cells, CellTiter-Glo luminescence, primary screen; LL 47 human lung fibroblast viability, ATP luminescence; hits give low values; viability, % at 10 µM; 1.1% of 85,000 active; AID 719, 2007;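 active = viability at or below 50% in the single dose screen; inactive = viability above 50%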;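 note: compound exposure lasted 72 h before the ATP readout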
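Benchmarks: Cell-only wells, no compound | Test system: LL 47 human lung fibroblasts, passage 12 or lower | Input: 1,150 cells/well | Measured by: CellTiter-Glo luminescence measuring cellular ATP | Medium: IMEM, 15% FBS supplement | Schedule: Overnight attachment after seeding, then 72 h compound exposure at 37 °C | Doses: Compound addition at 0.1% DMSO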
H69AR growth 86K: proliferation blockers of H69AR lung cancer cells, primary screen, cell-based, human, 86K library. H69AR lung tumor viability, ATP luminescence, 72 h; hits give low values. viability, % at 10 µM. 6% of 85,000 active. AID 598, 2007;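 active = viability at or below 40%; inactive = viability above 40%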;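 note: multidrug resistant small cell line overexpressing MRP-1 efflux transporter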
Ecoli WT expand: growth inhibitors of wild-type E. coli, primary screen, strain BW25113, expanded library, OD600; OD600 absorbance; growth inhibition, % at 100 µM; 0.15% of 98,000 active; AID 710, 2007;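 active = growth inhibition above about 50% at one test dose, limit read from the data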;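 note: growth measured after 20 h incubation at 37 °C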
HUVEC prolif 384: inhibitors of HUVEC proliferation, primary screen, cell-based, 384-well. CellTiter-Glo luminescence, 72 h; hits give low values. viability, % at 10 µM (by protocol). 1.1% of 86,000 active. AID 648, 2007;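 active = viability at or below 30%; inactive = viability above 30%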
A number is an active result; - = inactive; . = no result given. Hits are enriched below; roughly 6.4% of the tested compounds scored in any of these assays.

SMILES | Jurkat tox 60K | Ecoli tolC | Lung fibro prol | H69AR growth 86K | Ecoli WT expand | HUVEC prolif 384
CCCNS(=O)(=O)c1ccc(OCC(=O)NCc2ccco2)cc1 | - | - | - | - | - | -
CCCn1c(N2CCC(Cc3ccccc3)CC2)nc2c1c(=O)[nH]c(=O)n2C | - | - | - | - | - | -
Oc1ccccc1Nc1nc(NCC2CCCO2)c2ccccc2n1 (centres undefined) | - | - | - | - | - | -
CSc1ccc(-c2cc(=O)c3ccccc3o2)cc1 | - | 61.3 | - | - | - | -
O=C(Nc1ccc(Cl)c(Cl)c1)Nc1cc(C(=O)N2CCOCC2)ccc1N1CCCCC1 | - | - | - | - | . | -
COc1c(N2CCNC(C)C2)c(F)cc2c(=O)c(C(=O)O)cn(C3CC3)c12 (centres undefined) | - | 97 | - | - | . | -
C=C(C)Cn1c(N2CCC(Cc3ccccc3)CC2)nc2c1c(=O)[nH]c(=O)n2C | . | 92 | - | - | - | -
CCC(N1CCOC1=O)S(=O)(=O)c1ccc(C)cc1 (centres undefined) | . | . | - | - | - | -
CCOc1ccc(Cc2nnc(SCC(=O)c3ccc(OC)cc3)o2)cc1 | . | - | - | - | - | -
COc1ccc(C(c2c(O)cc(C)oc2=O)c2c(O)cc(C)oc2=O)cc1 | . | . | . | . | - | .
COc1ccccc1-c1nc(-c2ccccn2)no1 | - | - | - | 39.7 | - | -
COc1ccc(NC(=O)C=C(C)C)cc1Cl | - | - | - | - | - | -
Sc1oc(-c2ccccc2)cc1C=Nc1ccccc1 | . | . | - | 25.9 | - | -
C=CCOc1ccc2nc(NC(=O)OC)[nH]c2c1 | . | . | 48.5 | 32.9 | - | -
Cc1ccc(C(=O)Nc2ccc3cn[nH]c3c2)cc1S(=O)(=O)N1CCCCC1 | . | . | - | 30 | - | -
N#CC1=C(N)C(C#N)(C#N)C(c2cccnc2)C2CCCC=C12 (centres undefined) | - | - | - | - | - | -
COc1ccc(-c2noc(Cc3ccc(Cl)cc3)n2)cc1OC | . | 63 | - | - | - | -
O=C(Nc1cnn(Cc2ccc(Cl)cc2Cl)c1)c1cc(-c2cccs2)on1 | - | - | - | 19 | - | -
c1ccc(CN2CCN(c3nc(-c4ccccc4)nc(-n4ccnc4)n3)CC2)cc1 | - | 64.6 | - | - | - | -
COc1cccc(N(CC(=O)Nc2ccccc2C)S(C)(=O)=O)c1 | - | - | . | . | - | .
O=C(CSC1=NCCN1)NC1CCCCCC1 | . | . | - | - | - | -
Oc1c(C(Nc2nc3ccccc3s2)c2ccco2)ccc2cccnc12 (centres undefined) | 62 | - | 17 | - | - | 4.5
O=C(Nc1ccc(-c2noc(COc3ccccc3Cl)n2)cc1)c1ccco1 | . | - | - | 29.3 | . | -
S=C(c1ccc(-c2cc(Cl)ccc2Cl)o1)N1CCOCC1 | - | - | - | - | - | -
CCC(c1nnnn1Cc1ccco1)N(CCc1ccccc1)Cc1cc2cc(C)ccc2[nH]c1=O (centres undefined) | - | - | - | 22.2 | . | -
SMILES | Jurkat tox 60K | Ecoli tolC | Lung fibro prol | H69AR growth 86K | Ecoli WT expand | HUVEC prolif 384
COc1ccc(C2CC(c3c(O)cc(C)oc3=O)=NCCS2)c(OC)c1 (centres undefined) | 95 | - | 48 | 24 | - | -
O=C(CC(C(=O)N1CCc2ccccc21)n1ccnc1)NCc1ccccc1 (centres undefined) | . | . | - | - | - | -
Cc1cccc(C(=O)CC(=O)c2cc(Cl)ccc2O)c1 | . | . | 31 | 18 | - | 3.3
COC(=O)c1c(NC(=O)Cc2cccs2)sc2c1CCCC2 | - | 69.9 | - | - | - | -
Cc1cccc(-c2nc(NCCCN3CCOCC3)c3ccccc3n2)c1 | . | . | . | . | - | .
O=c1[nH]c(CSc2nc3ccccc3o2)nc2c1cnn2-c1ccccc1 | . | - | - | 17.6 | - | -
O=C(CSc1nc2c(c(=O)n1-c1ccc(Br)cc1)SCC2)NCc1ccco1 | . | - | - | - | - | -
CCN(/N=C/c1cccs1)c1cc(=O)n(C)c(=O)[nH]1 | . | . | - | - | . | -
C=CCn1c(SCc2nc3ccccc3c(=O)[nH]2)nc2ccccc2c1=O | . | . | - | 5.6 | - | -
CSc1nc2ccccc2n1CC(=O)Nc1c(C)cccc1C | . | . | - | - | . | -
COc1cc(C)c(CNc2ccc(OC)c(OC)c2)cc1C | - | - | . | 36 | - | -
Cc1cc(C)c(S(=O)(=O)n2ccc3ccccc32)c(C)c1 | . | . | - | 7.8 | - | -
CCNc1ccccc(C(=O)/C=C/c2ccc3c(c2)OCO3)c1=O | . | . | . | . | - | .
O=S(=O)(c1ccccc1)n1ccc2ccccc21 | - | - | - | - | - | -
O=C(c1ccco1)N1CCN(c2cc(=O)n(-c3ccc(Cl)cc3)c(=O)[nH]2)CC1 | . | . | - | - | - | -
COc1ccc(C(=O)CSc2nnc(Cn3cnc4ccccc43)o2)cc1 | 92 | - | - | - | - | -
COc1cc(/C=C2/C(=N)N3C=CSC3=NC2=O)ccc1OCCCOc1cc(C)ccc1C | . | . | - | 19 | - | 15
CC(C)c1cc(N2CCN(C(=O)c3ccco3)CC2)n2c(nc3ccccc32)c1C#N | - | - | - | - | - | -
Cc1ccccc1N1C(=O)c2sc3nc4c(c(=O)n3c2C1=O)CCC4 | - | - | - | 3.4 | - | -
CCCCOc1cc(C)nc(NCc2ccccc2)n1 | - | 67 | - | - | - | -
COc1ccc(-c2c3c(=O)n(C)c(=O)n(C)c3cn2C2CCCCC2)cc1 | - | - | - | 20 | - | -
COc1ccc(C(NC(C)=O)c2ccc3cccnc3c2O)c(OC)c1 (centres undefined) | 86 | - | 15 | 0.9 | . | 2.4
CCCn1c(N)nc2ccccc21 | . | . | - | - | - | -
Cc1ccc(N2C(=O)c3sc4nnc(C)c(=O)n4c3C2=O)cc1 | . | - | - | - | - | -
COc1ccc(Nc2ncnc3c2cnn3-c2ccccc2)cc1OC | - | - | - | 37.3 | - | -
SMILES | Jurkat tox 60K | Ecoli tolC | Lung fibro prol | H69AR growth 86K | Ecoli WT expand | HUVEC prolif 384
COC(=O)/C=c1\sc2ncnn2c1=O | - | - | - | 7.9 | - | -
CCCC(=O)N1CCN(c2ccc(C(=O)c3ccc(OC)c(Br)c3)cc2F)CC1 | - | - | - | - | . | -
Cc1c(NC(=O)CN2C(=O)c3cccc4cccc2c34)c(=O)n(-c2ccccc2)n1C | - | - | . | . | - | .
OCC#CCSc1nnc(-c2ccc(Br)cc2)o1 | - | - | - | - | - | -
COc1ccc(CNC(=O)C2CC(C)=C(C)CC2C(=O)O)cc1 (centres undefined) | . | . | - | - | - | -
COc1ccc(CN(Cc2cc3ccc(C)cc3[nH]c2=O)Cc2nnnn2C2CCCC2)cc1 | - | - | - | 25 | . | -
N/C(=N/O)c1nc(N2CCCC2)nc(N(c2ccccc2)c2ccccc2)n1 | - | 72.1 | - | - | - | -
COc1ccc(OC)c(-c2nnc(SCC(=O)N3CCOCC3)o2)c1 | - | - | - | - | - | -
